Test results taken from ChEMBL document CHEMBL1152671, “Structure-activity relationship studies of manzamine A: amidation of positions 6 and 8 of the beta-carboline moiety” (Bioorg Med Chem, 2009).
In brackets after ≈: the same amount, converted by molar mass. Activity calls are given as the source filed them.

Legend:
[1] = system: Plasmodium falciparum; test: Antimalarial activity against chloroquine-sensitive Plasmodium falciparum D6 infected in African green monkey (Cercopithecus aethiops) Vero cells assessed as parasite LDH activity after 72 hrs; format: functional, organism-based
[2] = system: Plasmodium falciparum; test: Antimalarial activity against chloroquine-resistant Plasmodium falciparum W2 infected in African green monkey (Cercopithecus aethiops) (Cercopithecus aethiops) Vero cells assessed as parasite LDH activity after 72 hrs; format: functional, organism-based
[3] = system: Vero; test: Cytotoxicity against african green monkey Vero cells up to 470 nM by neutral red assay; format: cell-based; details: chlorocebus sabaeus
[4] = system: Plasmodium berghei; test: Antimalarial activity against Plasmodium berghei NK65 infected in Swiss Webster mice (Mus musculus) assessed as inhibition of parasitaemia at 30 mg/kg, perorally daily for 3 consecutive days administered 2 hrs after infection measured on day 28 post infection; format: functional; details: route oral
In short: (§1)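 Male Swiss Webster mice, 18–20 g, inoculated intraperitoneally with 2 × 10⁷ P. berghei NK-65 parasitized red blood cells taken from a donor mouse. Groups of 5 mice were dosed orally about 2 h post-infection, once daily on […], at 3.3, 10 or 30 mg/kg. Controls were vehicle and chloroquine 10 mg/kg. Mice were observed after each dose for toxicity signs. Parasitemia was read on Giemsa-stained tail-blood smears, with suppression on days 5 and 7 and cure defined as no parasitemia to day 28.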

[5] = system: Mus musculus; test: Toxicity in Swiss Webster mice (Mus musculus) infected with Plasmodium berghei NK65 at 30 mg/kg, perorally QD for 3 consecutive days administered 2 hrs after infection; format: organism-based; design: dose 30 mg/kg, route oral; details: in vivo, po; in short: as §1
[6] = system: Candida albicans; test: Antifungal activity against Candida albicans by modified NCCLS method; format: functional, organism-based
[7] = system: Cryptococcus neoformans; test: Antifungal activity against Cryptococcus neoformans by modified NCCLS method; format: functional, organism-based
[8] = system: Cryptococcus neoformans; test: Antifungal activity against Cryptococcus neoformans after 24 hrs by alamar blue assay; format: functional
[9] = system: Mycobacterium intracellulare; test: Antibacterial activity against Mycobacterium intracellular by alamar blue assay; format: functional, organism-based
[10] = system: Mycobacterium intracellulare; test: Antibacterial activity against Mycobacterium intracellular after 24 hrs by alamar blue assay; format: functional
[11] = system: Aspergillus fumigatus; test: Antifungal activity against Aspergillus fumigatus by modified NCCLS method; format: functional, organism-based
[12] = system: Escherichia coli; test: Antibacterial activity against Escherichia coli by modified NCCLS method; format: functional, organism-based
[13] = system: Pseudomonas aeruginosa; test: Antibacterial activity against Pseudomonas aeruginosa by modified NCCLS method; format: functional, organism-based
[14] = system: Candida albicans
[15] = system: Aspergillus fumigatus
[16] = system: Candida albicans; test: Antifungal activity against Candida albicans after 24 hrs by alamar blue assay
[17] = system: Aspergillus fumigatus; test: Antifungal activity against Aspergillus fumigatus after 24 hrs by alamar blue assay
[18] = Therapeutic index, ratio of TC50 for african green monkey (Cercopithecus aethiops) Vero cells to IC50 for chloroquine-sensitive Plasmodium falciparum D6 infected in african green monkey (Cercopithecus aethiops) Vero cells; format: cell-based; details: read-out: TI
[19] = Therapeutic index, ratio of TC50 for african green monkey (Cercopithecus aethiops) Vero cells to IC50 for chloroquine-resistant Plasmodium falciparum W2 infected in african green monkey (Cercopithecus aethiops) Vero cells; format: cell-based; details: read-out: TI
[20] = Cryptococcus neoformans, read-out: IC50
[21] = Candida albicans, read-out: IC50

Row | Compound | IC50 [1] [nM] | IC50 [2] [nM] | Activity [3] | IC50 [6] | IC50 [7, 20] [nM] | MIC [8] | IC50 [9] [nM] | MIC [10] [µM] | IC50 [11] | Activity [12] | Activity [13] | MIC [14] | MIC [15] | other results
1 | CCCCCC(=O)Nc1cccc2c1[nH]c1c(C3=C[C@@]4(O)CC/C=C\CCCCN5CC[C@@H]3[C@]3(C[C@@H]6/C=C\CCCCN6[C@H]34)C5)nccc12 [8-N-HEXAMIDOMANZAMINE A] | 32 | 65 | Non-toxic | Not Active | 3780 | inactive | 30 | 0.468 (≈ 0.31 µg/mL) | Not Active | inactive | inactive | inactive | inactive | inhibition in vivo at 30 mg/kg [4]: 62%; Activity [5]: Non-toxic
2 | O=C(Nc1ccc2[nH]c3c(C4=C[C@@]5(O)CC/C=C\CCCCN6CC[C@@H]4[C@]4(C[C@@H]7/C=C\CCCCN7[C@H]45)C6)nccc3c2c1)C1CCCCC1 [6-CYCLOHEXAMIDOMANZAMINE A] | 34 | 53 | Non-toxic | Not Active | 22300 | inactive | 1260 | 1.86 (≈ 1.25 µg/mL) | Not Active | inactive | inactive | inactive | inactive | inhibition in vivo at 30 mg/kg [4]: 24%; Activity [5]: Non-toxic
3 | C[C@@H]1[C@H](O)[C@@H](C)/C=C/C=C/C=C/C=C/C=C/C=C/C=C/[C@H](O[C@@H]2O[C@H](C)[C@@H](O)[C@H](N)[C@@H]2O)C[C@@H]2O[C@](O)(C[C@@H](O)C[C@@H](O)[C@H](O)CC[C@@H](O)C[C@@H](O)CC(=O)O[C@H]1C)C[C@H](O)[C@H]2C(=O)O [AMPHOTERICIN B] | – | – | – | – | 920 | 2.71 µM (≈ 2.5 µg/mL) | – | – | – | – | – | – | – | IC50 [6, 21]: 487 nM; MIC [16]: 1.35 µM (≈ 1.25 µg/mL); IC50 ([11]; Aspergillus fumigatus, read-out: IC50): 1620 nM; MIC [17]: 2.7 µM (≈ 2.5 µg/mL)
4 | CCCCC(=O)Nc1cccc2c1[nH]c1c(C3=C[C@@]4(O)CC/C=C\CCCCN5CC[C@@H]3[C@]3(C[C@@H]6/C=C\CCCCN6[C@H]34)C5)nccc12 [8-N-PENTAMIDOMANZAMINE A] | 53 | 49 | Non-toxic | Not Active | 4630 | inactive | 695 | 0.973 (≈ 0.63 µg/mL) | Not Active | inactive | inactive | inactive | inactive | –
5 | CC(C)(C)CC(=O)Nc1ccc2[nH]c3c(C4=C[C@@]5(O)CC/C=C\CCCCN6CC[C@@H]4[C@]4(C[C@@H]7/C=C\CCCCN7[C@H]45)C6)nccc3c2c1 | 211 | 302 | Non-toxic | Not Active | – | inactive | 1360 | 1.89 (≈ 1.25 µg/mL) | Not Active | inactive | inactive | inactive | inactive | IC50 [7]: Not Active
6 | CCCCCC(=O)Nc1ccc2[nH]c3c(C4=C[C@@]5(O)CC/C=C\CCCCN6CC[C@@H]4[C@]4(C[C@@H]7/C=C\CCCCN7[C@H]45)C6)nccc3c2c1 [6-N-HEXAMIDOMANZAMINE A] | 680 | 786 | Non-toxic | Not Active | – | inactive | 15100 | 30.2 (≈ 20 µg/mL) | Not Active | inactive | inactive | inactive | inactive | IC50 [7]: Not Active
7 | O[C@]12C=C(c3nccc4c3[nH]c3ccccc34)[C@@H]3CCN(CCCC/C=C\CC1)C[C@@]31C[C@@H]3/C=C\CCCCN3[C@H]12 [MANZAMINE A] | 8 | 11 | – | – | 1850 | – | – | – | – | – | – | inactive | – | selectivity ratio [18]: 44; selectivity ratio [19]: 25; IC50 [6, 21]: 3660 nM
